Key:
proteinase K = proteinase K (Parengyodontium album, UniProt P06873); experiment: Hydrogel weight loss in proteinase K solution or PBS; format: in vitro ADME; conditions: PBS 1× without enzyme, 37 °C, 22 days
Procedure, shortened: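 Gels (10 mM PA-E3, 10 mM DBS-COOH, or 5 mM/5 mM mixture) formed by GdL acidification, soaked 1 h in PBS, then incubated at 37 °C in proteinase K (5 mg/mL in PBS) or PBS 1× alone; solutions renewed after each weighing at intervals up to 22 days; weight loss = (Wf – Wi)/Wi × 100 versus initial weight.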

[1] = Optical appearance of the hydrogels; format: physicochemical; conditions: 10 mM gelator, gelation by GdL acidification overnight; visual
Procedure, shortened: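 Gelators at 10 mM in PBS (pH 7.4) were dissolved with 0.5 M NaOH (to pH 9), either singly or mixed at 100/0, 80/20, 50/50, 20/80 and 0/100 molar % (10 mM total). Solutions were shaken with GdL (4 mg per vial) until dissolved, then left overnight to gel.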

[2] = aqueous; cited from earlier work
[3] = tested on: Human-adipose-derived stem cells (hADSCs); experiment: Live/dead assay of cells cultured on the hydrogels; format: cell-based; conditions: 4 days in culture, live/dead staining
Procedure, shortened: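 GdL-formed gels at 1:0, 4:1, 1:1, 1:4 and 0:1 PA-E3/DBS-COOH were cross-linked with 50 mM CaCl2 and PBS-washed to pH 7. hADSCs were seeded at 5000 cells/mL and cultured 4 days at 37 °C, 5% CO2, with tissue-culture plastic as reference. Stained 30 min with calcein AM (live, green) and ethidium homodimer-1 (dead, red); imaged by confocal microscopy.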

Chain of proteinase K (P06873 106-384, species assumed): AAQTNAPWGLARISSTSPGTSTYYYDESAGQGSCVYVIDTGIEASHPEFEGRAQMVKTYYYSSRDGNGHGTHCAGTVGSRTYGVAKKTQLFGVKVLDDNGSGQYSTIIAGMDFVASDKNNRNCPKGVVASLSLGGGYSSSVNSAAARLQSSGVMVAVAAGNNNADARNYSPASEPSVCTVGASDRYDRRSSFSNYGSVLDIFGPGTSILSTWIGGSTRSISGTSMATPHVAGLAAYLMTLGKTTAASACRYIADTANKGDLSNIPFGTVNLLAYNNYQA

Compound | Weight ratio of hydrogel in PBS (proteinase K) | Optical appearance of hydrogel (transparency) [1] | pKa of the terminal carboxylic acid [2] | Live cell coverage of hydrogel ([3]; confocal imaging) | Cell viability on hydrogel compared with PA-E3 hydrogels ([3]; qualitative comparison)
CH3-(CH2)14-CONH-VVVAAAEEE-CONH2 [PA-E3] | remained constant | optically transparent | 4–5 | – | –
O=C(O)c1ccc([C@@H]2OC[C@@H]3O[C@H](c4ccc(C(=O)O)cc4)O[C@H]([C@H](O)CO)[C@@H]3O2)cc1 [DBS-COOH] | – | translucent | 4–5 | fully covered with live cells | more viable

Source: publication PMC6792223 (Chemistry of Materials, 2019)
